# Measured values gathered from unrelated publications.
# Protocols differ between the studies behind these lines.
SMILES,target or system,assay,test system,conditions,measurement,result
CN(c1ccnc(Nc2cccc(-c3cccnc3)c2)n1)C1CCCCC1,BJ,"cell growth or viability, ATP luminescence",,72 h,EC50,> 8 µM
O=c1cc(-c2ccc(O)cc2)oc2cc(O)cc(O)c12,Helicobacter pylori,"microbial growth, broth dilution",,31.25 µg/mL,inhibition,100%
CCCCNc1ccnc(Nc2cccc(-c3cccnc3)c2)n1,BJ,"cell growth or viability, ATP luminescence",,72 h,EC50,> 17 µM
CS(=O)(=O)c1ccc([C@@H](O)[C@@H](CF)NC(=O)C(Cl)Cl)cc1,Salmonella enterica,microbial growth,ENTERITIDIS,"20 h, pH 7.2",MIC,8 µg/mL
O=C(O)c1ccc(O)cc1,Helicobacter pylori,"microbial growth, broth dilution",,62.5 µg/mL,inhibition,100%
CONc1ccnc(Nc2cccc(-c3cccnc3)c2)n1,BJ,"cell growth or viability, ATP luminescence",,72 h,EC50,> 12 µM
O=C(N[C@H](CO)[C@H](O)c1ccc([N+](=O)[O-])cc1)C(Cl)Cl,Salmonella enterica,microbial growth,,"20 h, pH 7",MIC,2 µg/mL
C[C@H](Nc1ccnc(Nc2cccc(-c3cccnc3)c2)n1)C(=O)O,BJ,"cell growth or viability, ATP luminescence",,72 h,EC50,> 9 µM
CC1(C)S[C@@H]2[C@H](NC(=O)[C@H](N)c3ccccc3)C(=O)N2[C@H]1C(=O)O,Salmonella enterica,microbial growth,"F98, TYPHIMURIUM","20 h, pH 7.2",MIC,2 µg/mL
O=C(Nc1cncc(-c2nc3ccccc3o2)c1)c1ccc(N2CCNCC2)c([N+](=O)[O-])c1,BJ,"cell growth or viability, ATP luminescence",,,EC50,> 20 µM
O=c1cc(-c2ccc(O)c(O)c2)oc2cc(O)cc(O)c12,Helicobacter pylori,"microbial growth, broth dilution",,1.95 µg/mL,inhibition,89.3%
CO/N=C(\C(=O)N[C@@H]1C(=O)N2C(C(=O)O)=C(CSc3nc(=O)c(=O)[nH]n3C)CS[C@H]12)c1csc(N)n1,Salmonella enterica,microbial growth,"F98, TYPHIMURIUM","20 h, pH 7.2",MIC,0.125 µg/mL
